Screens deposited in PubChem by several laboratories.
In the library only some 1.3% were active in any assay of this set; here they are far more common.
DAGLB inh = diacylglycerol lipase beta (human) inhibition; AID 504411; inhibition, % at 5.17 µM; 0.059% of 340,000 active; HEK293T DAGLB membrane lysate, EnzChek fluorogenic substrate; in the data active means inhibition above about 34%;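 further: 0% = enzyme with vehicle and 100% = wells lacking enzyme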
SKN-1 block = blocks SKN-1 activity in C. elegans | C. elegans VP596 Pgst-4::GFP/RFP ratio, acrylamide-induced, 24 h | inhibition, % at 21.8 µM | 0.49% of 360,000 active | AID 624304;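 active means interference check ratio from 0.5 to 1.5 plus GFP to RFP signal ratio inhibition reaching or exceeding a fixed threshold, cut at about 30% in these data, passing the limit was not always enough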
iPSC survival up = enhancers of human iPSC single-cell survival | AID 602274 | survival enhancement, % at 20 µM | 0.044% of 360,000 active | hiPSC single-cell survival, ATPlite luminescence; 100% = ROCK inhibitor wells, 0% = DMSO; in the data active means survival enhancement above about 18%;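 further: cells exposed to compounds for 16 hours before the ATP read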
FAS-TE inh = inhibitors of human fatty acid synthase thioesterase domain | P49327 | recombinant FAS-TE, OMFH fluorogenic substrate, fluorescence endpoint | inhibition, % at 15 µM | 0.67% of 360,000 active | AID 602261;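 active means compounds whose normalised, plate-corrected inhibition of enzyme fluorescence in the single-dose primary screen is 50% or more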;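 further: 0% = DMSO with enzyme and 100% = substrate without enzyme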
MT1-MMP act inh = MT1-MMP (human) activation inhibition | HT1080 RFP-PRO-GFP cells, GFP/RFP ratio fluorescence, overnight; percent of plate control window, DMSO zero | 0.061% of 360,000 active | GFP/RFP ratio change, % at 20 µM | P50281;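 active means GFP/RFP ratio change of at least 30% with cell ATP level not reduced by more than half and red fluorescence within 50% of control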
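Assay system: RFP-PRO-GFP reporter HT1080 cells; read-out basis: GFP/RFP fluorescence ratio; benchmarks: DMSO wells and RFP-L50D-GFP cells; doses: 20 µM single dose, 1% DMSO; schedule: overnight cell settling, then overnight compound exposure, 37 °C, 5% CO2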
Starred values were filed as active, the others as inactive; . = not tested or not shown; ! = a repeat was not active.

SMILES | DAGLB inh | SKN-1 block | iPSC survival up | FAS-TE inh | MT1-MMP act inh
CSc1ccc(C2Nc3ccccc3-c3cc(C)nn32)cc1 (centres undefined) | -4.2 | 43.8* | -1.1 | 25.0 | 5.5
CN1C(=O)N(c2ccccc2)C(Nc2nncs2)C1(C)C (centres undefined) | 2.4 | 38.3* | -1.3 | 0.1 | 1.4
OC(CNC1CCCC1)COc1ccc(-c2ccccc2)cc1 (centres undefined) | 2.3 | 43.4* | -0.1 | -0.7 | -2.8
CC(=C/c1ccco1)/C=N/N1CCN(c2ccccc2)CC1 | -0.3 | 36.0* | -3.0 | 7.2 | 0.6
CC(C)NC(=O)C1(C)CSCC(=O)N1CCCN1CCOCC1 (centres undefined) | . | 35.4* | . | . | 0.5
CCCCCCCCNC(=O)C(CCC(=O)OCc1ccccc1)NC(C)=O (centres undefined) | 1.9 | 53.2* | 0.0 | 16.3 | -6.0
C[C@@H]1CN([C@H](C)CO)C(=O)CCCn2nncc2CO[C@@H]1CN(C)S(=O)(=O)c1ccc2c(c1)OCCCO2 | -0.6 | -3.1 | -0.6 | -11.0 | 1.9
CC(=O)N1N=C(c2ccccc2)CC1c1cccc([N+](=O)[O-])c1 (centres undefined) | 1.8 | -3.8 | -0.4 | 15.0 | 1.9
CCCCCCCCN1C(=O)[C@H](CC(=O)NCCCN2CCCC2=O)C[C@@]2(C(=O)OC)CC(C)(C)CC=C12 | . | -5.2 | . | . | 3.2
O=C(Nc1ccc(Cl)c(C(F)(F)F)c1)c1ccco1 | -4.1 | 44.4* | 2.5 | 19.9 | -4.7
CCCCC/C=C\C/C=C\C/C=C\CCCCC(=O)O | 3.7 | -15.5 | 0.3 | 6.1 | -2.5
CN(C)C(=O)CN1C(=O)NC2(CCc3ccccc32)C1=O (centres undefined) | 0.0 | 37.1* | 1.4 | -5.5 | 0.1
C[C@H](CO)N1C[C@H](C)[C@@H](CN(C)C(=O)Nc2ccc3c(c2)OCO3)Oc2c(NC(=O)Nc3ccc(C(F)(F)F)cc3)cccc2C1=O | 2.3 | 7.7 | -2.0 | 75.6* | -14.9
Cc1ccc(SCCNC(=O)CN2C(=O)c3ccccc3S2(=O)=O)cc1 | -4.3 | 36.9* | -2.5 | -2.0 | 3.3
CN(C)c1ccc(N=Nc2ccc3ncccc3c2)cc1 | 32.4 | 58.9* | -6.2 | 5.5 | 22.7
Cc1ccc(S(=O)(=O)ON2C(=O)c3cccc4cccc(c34)C2=O)cc1 | -0.8 | -3.2 | -0.8 | 26.5 | -2.7
c1ccc(N=Nc2ccc(C3=NCCO3)cc2)cc1 | 2.8 | 53.0* | -4.3 | 3.0 | 4.1
Cc1nc2ccccc2cc1OCc1ccc(Cl)cc1 | -8.8 | 89.5* | 1.0 | 23.6 | 0.0
Cc1ccc(C(=O)N2CCCC2(C)C(=O)NCC(C)C)cc1F (centres undefined) | . | -11.8 | -0.1 | -13.7 | 0.1
O=C(Nc1ccc([N+](=O)[O-])cc1)c1ccccc1F | 1.6 | 27.5 | -1.6 | 6.1 | 3.9
O=C([C@H]1O[C@@H](n2ccc(=O)[nH]c2=O)[C@H](O)[C@@H]1O)N1CCSC1 | . | 1.8 | -1.4 | -8.6 | 2.9
Cc1c(Nc2cc(Cl)c3nonc3c2[N+](=O)[O-])c(=O)n(-c2ccccc2)n1C | 2.9 | 4.7 | 33.1* | 32.6 | 17.5
CC1(C(=O)NCc2cccc(Cl)c2)Cc2c(-c3ccc4c(c3)OCO4)ccnc2O1 (centres undefined) | . | 10.6 | -2.0 | 21.7 | 0.9
COc1ccc(CC(=O)Nc2ccc(-c3nc4cc(C)ccc4o3)c(O)c2)cc1OC | 0.5 | 35.2* | -2.1 | -15.3 | 0.9
N/C(=N\OC(=O)c1cccc(Br)c1)c1ccncc1 | -4.9 | 45.5* | 2.5 | -6.9 | 0.7
SMILES | DAGLB inh | SKN-1 block | iPSC survival up | FAS-TE inh | MT1-MMP act inh
CC(C)(C)C(=O)Nc1cc2nn(-c3ccccc3)nc2cc1Cl | -6.3 | 42.1* | -7.9 | 19.9 | -0.1
Cc1c(C#N)c(O)n(CCO)c(=O)c1N=Nc1ccc2c(c1)COC2=O | 1.4 | 47.6* | 6.2 | 10.8 | 5.1
COc1ccccc1N1CCN(C(=O)C(=O)c2cccc([N+](=O)[O-])c2)CC1 | . | 14.2 | . | . | 2.2
O=S(=O)(Cc1ccc(Cl)cc1)Oc1ccc(Cl)cc1 | -16.8 | 45.8* | -2.7 | 24.9 | 1.7
Cc1cc(O)c2c(c1)CC1C3CCC4CC(=O)CCC4(C)C3CC(=O)C21C (centres undefined) | -1.4 | -12.4 | -2.0 | 49.5 | 9.0
NS(=O)(=O)c1ccc(N2C(=O)CCCC2=O)cc1 | 1.4 | 10.9 | 2.7 | -11.8 | 1.1
Cc1ccn2cc(-c3ccc(Br)cc3)nc2c1 | 0.2 | 7.6 | -0.9 | 1.3 | -3.8
O=C(Nc1nc2ccc(F)cc2s1)c1ccc([N+](=O)[O-])o1 | 8.0 | 5.4 | 2.2 | 36.2 | 2.7
CC1CN(C(=O)COC(=O)c2cc([N+](=O)[O-])ccc2Cl)CC(C)O1 (centres undefined) | -2.3 | 2.2 | 2.8 | 25.7 | 2.2
C[C@H](O)[C@@H]1C(=O)N2CCc3c([nH]c4ccccc34)[C@@H]2C[C@@H]1N(C)Cc1ccc2c(c1)OCO2 | 1.4 | 5.1 | -0.5 | 8.1 | -22.0
CN(C)/N=C/C=C1\CC/C(=C\c2ccc(Br)cc2)C1=O | 7.1 | 40.7* | -1.5 | -3.7 | -2.6
Cc1nc(-c2cccc(NC(=O)c3ccco3)c2)cs1 | -0.7 | 35.6* | -0.1 | -1.1 | -4.0
CCCc1cc2nnc(SCC(=O)N(C)C3CCCCC3)n2c(N)n1 | 2.8 | 43.5* | -0.1 | -2.7 | -4.7
O=C(NC(C(=O)N/N=C/c1ccccn1)c1n[nH]c(=O)c2ccccc12)c1ccccc1 (centres undefined) | 10.6 | -13.4 | -0.3 | -4.5 | 0.2
COc1ccc(C(C(=O)NC(C)(C)C)n2c(-c3ccc(C(F)(F)F)cc3)nc3ccccc32)cc1 (centres undefined) | . | -5.2 | . | . | -4.2
c1ccc(CSc2ncnc3sccc23)cc1 | -6.3 | 43.0* | -0.9 | 24.6 | -6.1
Cc1c(Cl)c(-c2n[nH]c(=S)n2-c2ccc(F)cc2)nn1C | 3.9 | 29.8* | 3.3 | -15.4 | -6.2
Cc1cccc(NC(=O)CSc2nncn2N)c1C | 0.0 | -0.2 | -0.7 | -6.5 | 0.2
O=C(O)CN1C(=O)NC2(CCc3ccccc32)C1=O (centres undefined) | -3.9 | 0.8 | 0.9 | -6.4 | -0.8
Cc1ccc(S(=O)(=O)NC(=O)C2(C)CCN2C(=O)Cc2ccc(Cl)cc2Cl)nc1 (centres undefined) | . | 1.4 | -0.8 | -3.0 | -1.4
COc1ccc(C2C(C(=O)OC(C)C)=C(C)N=c3s/c(=C\c4cccs4)c(=O)n32)cc1 (centres undefined) | -3.3 | 43.4* | -1.5 | 14.9 | -2.2
COc1ccc(C(=O)NCc2nnc(SCC(=O)Nc3cc(OC)ccc3OC)o2)cc1 | -1.3 | -10.9 | 0.0 | -6.2 | -1.8
CCc1cc2c(SCC(=O)NC3CCCC3)ncnc2s1 | 0.0 | 12.2 | 0.2 | -2.0 | 3.0
Cc1cccc(C)c1NC(=O)C(CCc1ccccc1)n1c(=O)c(-c2ccccc2)nc2ccccc21 (centres undefined) | . | 17.2 | . | . | -25.3
O=C(CC[C@H]1O[C@@H](n2ccc(=O)[nH]c2=O)[C@H](O)[C@@H]1O)N[C@H](Cc1ccccc1)C(=O)NCC1CCCO1 (some centres undefined) | . | 17.1 | -2.2 | -4.8 | 4.3
